Assays:
[1] = target: T1, NAD-dependent protein deacetylase sirtuin-3, mitochondrial (Homo sapiens) (UniProt Q9NTG7); details: at 50 µM;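 further: recombinant His-tagged human SIRT3 with KI179 substrate, fluorescence read after 1 h, inhibition expressed relative to control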
T1 sequence (whole entry): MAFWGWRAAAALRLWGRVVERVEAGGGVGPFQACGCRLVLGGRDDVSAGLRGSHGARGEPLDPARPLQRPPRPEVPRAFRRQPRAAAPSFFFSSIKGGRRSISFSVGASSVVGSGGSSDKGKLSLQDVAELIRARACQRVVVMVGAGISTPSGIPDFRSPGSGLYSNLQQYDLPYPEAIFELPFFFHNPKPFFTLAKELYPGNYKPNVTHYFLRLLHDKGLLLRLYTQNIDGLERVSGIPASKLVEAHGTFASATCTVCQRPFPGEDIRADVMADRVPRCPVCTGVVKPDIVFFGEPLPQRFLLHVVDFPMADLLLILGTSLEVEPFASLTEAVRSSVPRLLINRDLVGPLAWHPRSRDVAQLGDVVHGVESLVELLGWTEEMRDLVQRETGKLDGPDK

[2] = target: T2, NAD-dependent protein deacetylase sirtuin-2 (Homo sapiens) (UniProt Q8IXJ6); experiment: Inhibition of human recombinant GST-tagged SIRT2 using KI179 as substrate at 50 uM preincubated for 5 mins followed by enzyme addition measured after 1 hr by fluorescence assay relative to control
T2 sequence (whole entry): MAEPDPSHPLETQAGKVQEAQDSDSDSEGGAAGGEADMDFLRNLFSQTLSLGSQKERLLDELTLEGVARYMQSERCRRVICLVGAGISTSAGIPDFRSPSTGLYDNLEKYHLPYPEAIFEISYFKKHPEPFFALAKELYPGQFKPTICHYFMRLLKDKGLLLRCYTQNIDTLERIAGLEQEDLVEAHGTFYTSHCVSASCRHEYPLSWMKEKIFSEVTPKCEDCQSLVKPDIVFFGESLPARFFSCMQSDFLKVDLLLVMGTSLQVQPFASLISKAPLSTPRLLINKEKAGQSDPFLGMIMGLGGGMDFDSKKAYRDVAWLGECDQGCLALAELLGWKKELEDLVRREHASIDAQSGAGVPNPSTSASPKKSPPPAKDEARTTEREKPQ
Summary of the method: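 Recombinant GST-SIRT2, Fluor de Lys assay in SIRT assay buffer. Acetylated peptide KI179 at 0.7 Km (Km 198 µM) and NAD+ at 0.9 Km (reported Km 547 µM). Buffer, substrate, NAD+ and compound in DMSO preincubated 5 min at room temperature. Enzyme added to start; 1 h at 37 °C. Developer with 2 mM nicotinamide added; 45 min at 37 °C; fluorescence read. Mean ± SD, ≥3 experiments.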

[3] = target: T3, NAD-dependent protein deacetylase sirtuin-1 (Homo sapiens) (UniProt Q96EB6); details: at 50 µM;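 further: recombinant GST-tagged human SIRT1 enzyme assay with KI177 substrate, fluorescence read 1 h after enzyme addition, inhibition expressed relative to control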
T3 sequence (whole entry): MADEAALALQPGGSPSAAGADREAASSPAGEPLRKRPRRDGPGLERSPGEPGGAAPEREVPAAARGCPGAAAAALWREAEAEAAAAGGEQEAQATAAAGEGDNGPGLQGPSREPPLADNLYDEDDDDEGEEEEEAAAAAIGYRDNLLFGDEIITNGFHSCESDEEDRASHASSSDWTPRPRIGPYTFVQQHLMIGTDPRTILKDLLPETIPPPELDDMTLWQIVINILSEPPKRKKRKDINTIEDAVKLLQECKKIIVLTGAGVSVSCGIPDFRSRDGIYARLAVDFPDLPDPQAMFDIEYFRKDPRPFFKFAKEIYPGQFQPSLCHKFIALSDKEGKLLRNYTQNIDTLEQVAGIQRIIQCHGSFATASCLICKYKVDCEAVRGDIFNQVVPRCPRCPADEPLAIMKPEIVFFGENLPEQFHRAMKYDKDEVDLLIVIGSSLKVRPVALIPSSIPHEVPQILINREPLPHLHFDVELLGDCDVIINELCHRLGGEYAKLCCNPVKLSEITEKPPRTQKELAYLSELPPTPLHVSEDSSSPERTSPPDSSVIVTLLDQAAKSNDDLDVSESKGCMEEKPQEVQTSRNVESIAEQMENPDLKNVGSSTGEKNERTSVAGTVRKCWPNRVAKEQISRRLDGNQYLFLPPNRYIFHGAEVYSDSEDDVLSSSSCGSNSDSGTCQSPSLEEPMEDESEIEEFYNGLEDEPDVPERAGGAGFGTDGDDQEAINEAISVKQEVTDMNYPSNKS

| Compound | inhibition [1] [%] | inhibition [2] [%] | inhibition [3] [%] |
| --- | --- | --- | --- |
| CC(=S)NCCCC[C@H](NC(=O)OCc1ccccc1)C(=O)NCC(O)c1ccccc1 (some centres not stated) | 45 | 54 | 77 |
| CC(=S)NCCCC[C@H](NC(=O)CCc1cccnc1)C(=O)Nc1ccccc1 | 44 | 39 | 82 |
| CC(=S)NCCCC[C@H](NC(=O)CCCCCCc1ccccc1)C(=O)NCc1ccccc1 | 87 | 74 | 99 |
| CC(=S)NCCCC[C@H](NC(=O)OCc1ccccc1)C(=O)Nc1cccnc1 | 59 | 70 | 84 |
| CC(=S)NCCCC[C@H](NC(=O)[C@@H]1CCCN1C(=O)OC(C)(C)C)C(=O)Nc1ccccc1 | 45 | 44 | 80 |
| CC(=S)NCCCC[C@H](NC(=O)OC(C)(C)C)C(=O)NCCc1cccnc1 | 24 | 28 | 41 |
| CC(=S)NCCCC[C@H](NC(=O)OCc1ccccc1)C(=O)Nc1ccccc1 | 62 | 81 | 83 |
| CC(=S)NCCCC[C@H](NC(=O)CN(C)C)C(=O)Nc1ccccc1 | 16 | 18 | 62 |
| CC(=S)NCCCC[C@H](NC(=O)[C@@H]1CCCN1C(=O)OC(C)(C)C)C(=O)NCCc1cccnc1 | 68 | 49 | 66 |
| CC(=S)NCCCC[C@H](NC(=O)[C@@H]1CCCN1C(=O)OC(C)(C)C)C(=O)NCC(=O)c1ccccc1 | 76 | 95 | 97 |
| CC(=S)NCCCC[C@H](NC(=O)OC(C)(C)C)C(=O)NCC(=O)c1ccccc1 | 63 | 87 | 91 |
| CC(=S)NCCCC[C@H](NC(=O)CCCc1ccccc1)C(=O)NCC(=O)c1ccccc1 | 72 | 76 | 98 |
| CC(=S)NCCCC[C@H](NC(=O)[C@@H]1C[C@@H](O)CN1C(=O)OCc1ccccc1)C(=O)NCc1ccccc1 | 93 | 87 | 97 |
| CC(=S)NCCCC[C@H](NC(=O)CCc1cccnc1)C(=O)NCC(=O)c1ccccc1 | 62 | 58 | 95 |
| CC(=S)NCCCC[C@H](NC(=O)CCc1ccccc1)C(=O)NCC(=O)c1ccccc1 | 68 | 65 | 96 |
| CC(=S)NCCCC[C@H](NC(=O)CCc1ccccc1F)C(=O)Nc1cccnc1 | 72 | 74 | 94 |
| CC(=S)NCCCC[C@H](NC(=O)OCc1ccccc1)C(=O)N[C@@H](C)C(N)=O | 85 | 86 | 96 |
| CC(=S)NCCCC[C@H](NC(=O)OCc1ccccc1)C(=O)NCCc1c[nH]c2ccccc12 | 46 | 61 | 85 |
| CC(=S)NCCCC[C@H](NC(=O)OCc1ccccc1)C(=O)NCCc1c[nH]c2ccc(OCc3ccccc3)cc12 | 68 | 79 | 87 |
| CC(=S)NCCCC[C@H](NC(=O)CCCCCc1ccccc1)C(=O)NCc1ccccc1 | 84 | 71 | 100 |
| CC(=S)NCCCC[C@H](NC(=O)CCCCCc1ccccc1)C(=O)NCC(=O)c1ccccc1 | 82 | 83 | 98 |
| CC(=S)NCCCC[C@H](NC(=O)[C@@H]1C[C@@H](O)CN1C(=O)OCc1ccccc1)C(=O)Nc1ccccc1 | 69 | 54 | 90 |
| CC(=S)NCCCC[C@H](NC(=O)OCc1ccccc1)C(=O)NCC(=O)c1ccccc1 | 74 | 94 | 97 |
| CC(=S)NCCCC[C@H](NC(=O)OCc1ccccc1)C(=O)NCc1ccccc1 | 71 | 67 | 91 |
| CC(=S)NCCCC[C@H](NC(=O)OCc1ccccc1)C(=O)NCCc1ccccc1 | 41 | 52 | 72 |
| CC(=S)NCCCC[C@H](NC(=O)[C@@H]1CCCN1)C(=O)Nc1ccccc1 | 19 | 13 | 86 |
| CC(=S)NCCCC[C@H](NC(=O)C[C@@H]1NC(=O)[C@H](Cc2ccccc2)NC1=O)C(=O)NCC(=O)c1ccccc1 | 61 | 73 | 96 |
| CC(=S)NCCCC[C@H](NC(=O)OCc1ccccc1)C(=O)NCC(N)=O | 77 | 72 | 91 |
| CC(=S)NCCCC[C@H](NC(=O)CCc1ccccc1)C(=O)Nc1cccnc1 | 39 | 21 | 83 |
